High-throughput results deposited in PubChem BioAssay by The Scripps Research Institute Molecular Screening Center.
Compounds with a hit are over-represented: about 2.3% of the library has one in this group of screens.
V1R ag counter: agonists of human V1a receptor, primary screen, counter-screen for OXTR agonist project, fluorescence, CHO-V1R cells; Vasopressin V1a receptor (Homo sapiens), P37288; Fluo-8 calcium fluorescence, agonist mode; 0% DMSO, 100% 3 nM vasopressin; activation, % at 3 µM; 320,000 tested, 0.25% active;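 active means activation above the mean activation of all tested compounds plus 3 SD, per screening run, cut at about 20% in these data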;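 further: signal is peak over basal fluorescence ratio across a 100 second FLIPR read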
TAAR1 agonist: human TAAR1 agonists, primary screen, Fluo-8 calcium fluorescence, CHO RD-HGA16 cells. Trace amine-associated receptor 1 (Homo sapiens), Q96RJ0. vehicle wells 0%, saturating PEA agonist 100%. activation, % at 3 µM. 360,000 tested, 0.99% active. AID 624467, 2012;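 active means activation above the mean activation of all test compounds in the run plus 3 SD, cut at about 38% in these data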
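Repeats: no replicates (n 1) | Material: CHO-derived RD-HGA16 cells with stable Gα16 and human TAAR1 | Technique: Kinetic Fluo-8 calcium fluorescence | Schedule: 17-24 h seeding, 75 min 37 °C dye, 30 min RT | Evaluation: % activation from peak over basal fluorescence ratio, DMSO-to-PEA scaled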
OXTR potentiator: human OXTR potentiators, primary screen, fluorescence, CHO-OTR cells, Fluo-8 calcium; 320,000 tested, 0.061% active; activation, % at 3 µM; Fluo-8 calcium fluorescence, potentiator mode; 0% = oxytocin EC15, 100% = EC100; Oxytocin receptor (Homo sapiens), P30559;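 active means activation above that plate's cutoff, the mean activation of tested compounds plus 3 SD, cut at about 6.6% in these data, passing the limit was not always enough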;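 further: 100% uses oxytocin at 75 nM as the full agonist control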
Target sequence (P30559 whole entry, looked up): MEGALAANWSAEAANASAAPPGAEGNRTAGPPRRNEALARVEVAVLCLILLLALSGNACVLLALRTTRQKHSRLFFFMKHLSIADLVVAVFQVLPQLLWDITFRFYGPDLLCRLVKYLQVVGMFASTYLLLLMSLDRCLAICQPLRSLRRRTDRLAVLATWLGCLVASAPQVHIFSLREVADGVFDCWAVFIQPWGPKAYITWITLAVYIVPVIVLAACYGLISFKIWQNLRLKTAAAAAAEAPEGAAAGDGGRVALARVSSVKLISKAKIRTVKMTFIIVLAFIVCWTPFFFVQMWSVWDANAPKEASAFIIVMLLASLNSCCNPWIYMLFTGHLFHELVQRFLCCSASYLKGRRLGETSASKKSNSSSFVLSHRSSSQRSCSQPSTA
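Assay system: CHO cell line stably expressing human OTR | Also added: Oxytocin at about EC15, sub-maximal agonist stimulus | Times: Compound 6 min at room temperature before oxytocin, 100 s read | Measured by: Fluo-8 intracellular calcium fluorescence, ex 470-495, em 515-575 nm | Controls: EC15 oxytocin alone as 0%, 75 nM oxytocin as 100%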
TAAR1 antagonist: human TAAR1 antagonists, primary screen, Fluo-8 calcium fluorescence, CHO RD-HGA16 cells; Trace amine-associated receptor 1 (Homo sapiens), Q96RJ0; inhibition, % at 3 µM; AID 624466, 2012; 360,000 tested, 1.5% active; antagonist;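 active means inhibition above a per-plate cutoff, the mean inhibition of test compounds on that plate plus 3 SD, cut at about 49% in these data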;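 further: 0% = DMSO plus EC80 beta-PEA response and 100% = DMSO alone without agonist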
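Test system: RD-HGA16 CHO cells with stable hTAAR1 and Gα16 / Probe or stimulus: EC80 β-phenethylamine stimulus / Times: seeding 17-24 h prior, 75-min 37 °C, 30-min RT dye loading / Detection: Fluo-8 calcium-sensitive fluorescence / Read-out basis: % inhibition scaled between DMSO and EC80 PEA controls / Repeats: singlicate, one well per test compound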
OXTR agonist: human OXTR agonists, primary screen, fluorescence, CHO-OTR cells, Fluo-8 calcium; activation, % at 3 µM; 320,000 tested, 0.32% active; Fluo-8 calcium fluorescence; normalized: DMSO 0%, oxytocin 100%; AID 2435, 2010;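 active means activation above the mean of all tested compounds plus 3 SD, cutoff set per screening run, cut at about 20% in these data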;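 further: peak over basal fluorescence ratio from a 100 s FLIPR kinetic read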
* marks the source's active call; other numbers are inactive results; x = not tested or not shown.

SMILES	V1R ag counter	TAAR1 agonist	OXTR potentiator	TAAR1 antagonist	OXTR agonist
CN1CCN(c2nc3cc(N4CCOCC4)ccc3s2)CC1	x	1	x	16	x
C/C(=C1/C(=O)N(c2ccc([N+](=O)[O-])cc2)N=C1c1ccccc1)N(C)C	62*	x	-13	x	54*
O=C1COc2ccc(C(=O)COC(=O)c3ccc(F)cc3Cl)cc2N1	7	12	-7	57*	3
NC(=O)C1CC(=O)N(c2ccc(OCc3c(F)cccc3Cl)cc2)C1 (stereo not drawn)	2	5	-10	-6	2
C=CC[C@H](CC(=O)N(CCO)Cc1ccccc1)C(=O)N[C@H](COC(=O)[C@@H](CC=C)CC(=O)OC(C)(C)C)Cc1ccccc1	1	11	-8	52*	-1
CC(=O)Nc1cc(-c2ccc(CO)cc2)cn2c(-c3ccc(F)c(Cl)c3)cnc12	x	5	x	54*	x
CC(C)C(NS(=O)(=O)c1c(Cl)cccc1Cl)C(=O)OCC(=O)c1c[nH]c2ccccc12 (stereo not drawn)	3	7	-17	20	2
COc1cc2c(cc1NC(=O)COc1ccccc1OC)oc1ccccc12	-1	1	-1	12	0
CCCC(=O)Nc1ccc(Cl)c(NC(=O)c2cccnc2Cl)c1	0	39*	-9	2	0
O=C(CN1C(=O)C2C3C=CC(C3)C2C1=O)NCCC1=CCCCC1 (stereo not drawn)	0	1	-8	-14	1
CCn1nc(C(=O)N2CCN(Cc3nc4ccccc4s3)CC2)c2ccccc2c1=O	5	33	-9	57*	1
CCOC(=O)c1cc(C(=O)OCC)c(=O)[nH]c1SCc1ccccc1	2	41*	-17	-27	-2
O=C(CNC(=O)c1ccccc1F)NCCc1ccccc1F	0	13	-3	9	0
CCc1ccc2c(c1)Sc1ccccc1CC2N1CCN(C)CC1 (stereo not drawn)	7	43*	-9	10	14
Cc1cc(C)c(S(=O)(=O)Nc2ncn[nH]2)cc1C	0	9	-6	-15	0
CCCN1C=CC(=C/C=C(\C#N)C(=O)OCC)C=C1	49*	x	-15	x	62*
c1ccc(CNc2nc(NCc3ccccc3)c3ccccc3n2)cc1	21*	x	-19	x	28*
COc1ccc(Br)cc1/C(C)=N/NC1=NCCN1	6	18	-14	-3	9
CC(C)C#Cc1cnc2c(c1)C(=O)N([C@@H](C)CO)C[C@@H](C)[C@H](CN(C)Cc1cccc(F)c1)O2	x	1	x	-7	x
O=C(CSc1nccc2ccccc12)N1CCN(Cc2ccc3c(c2)OCO3)CC1	2	0	-6	-2	1
COc1ccc(-n2nc(C(=O)NCC(=O)NC3CCCCCC3)c3ccccc3c2=O)cc1OC	6	10	-14	50*	1
CC1(C(=O)NCc2ccc(Cl)c(Cl)c2)Oc2cccnc2NC1=O (stereo not drawn)	21*	53*	-24	28	25*
CC(=O)Oc1c(S(=O)(=O)c2ccc(C)cc2)c(C)nn1C(C)(C)C	-1	5	-8	-1	-2
CN(c1ccccc1)S(=O)(=O)c1cccc(NC(=O)CCNC(=O)c2ccco2)c1	x	13	x	41	x
COC(=O)[C@]12C[C@H](CC(=O)N3CCOCC3)C(=O)N(Cc3ccc4c(c3)OCO4)C1=C[C@H](COCc1ccccc1)O[C@@H]2C	x	4	x	-18	x
O=C1c2[nH]c3ccccc3c2CC1N1C(=O)c2ccccc2C1=O (stereo not drawn)	x	21	x	52*	x
